Assay results as given in ChEMBL document CHEMBL1139016, “Synthesis and antiviral activity of 2'-deoxy-2'-fluoro-2'-C-methyl purine nucleosides as inhibitors of hepatitis C virus RNA replication” (Bioorg Med Chem Lett, 2006).

Experiments:
[1] = system: Hepatitis C virus; assay: Antiviral activity against HCV replication; format: functional, organism-based, Hepacivirus hominis
[2] = system: Huh-7; assay: Cytotoxicity against Huh7 cells by MTS assay; format: functional; conditions: Homo sapiens
Procedure, shortened: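 Cells exposed to compound for 96 h; viability read by MTS tetrazolium reduction (non-radioactive cell proliferation kit); CC50 taken as the 50% cytotoxic concentration.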

| SMILES | EC90 [1] [µM] | CC50 [2] [µM] |
| --- | --- | --- |
| C[C@@]1(F)[C@H](O)[C@@H](CO)O[C@H]1n1cnc2c(Cl)nc(N)nc21 | 62.4 | > 100 |
| C[C@@]1(F)[C@H](O)[C@@H](CO)O[C@H]1n1cnc2c(O)nc(N)nc21 | 56 | > 100 |
| C[C@@]1(F)[C@H](O)[C@@H](CO)O[C@H]1n1cnc2c(N)ncnc21 | > 100 | > 100 |
| C[C@@]1(F)[C@H](O)[C@@H](CO)O[C@H]1n1cnc2c(Cl)ncnc21 | 88.2 | 27.1 |
| C[C@@]1(O)[C@H](O)[C@@H](CO)O[C@H]1n1cnc2c(N)ncnc21 | 1.4 | 15 |
| C[C@@]1(O)[C@H](O)[C@@H](CO)O[C@H]1n1cnc2c(=O)[nH]c(N)nc21 [2'-B-METHYL-GUANOSINE] | 10.8 | > 100 |
